PMC4005387 (MedChemComm, 2014)

Assays:
[1] = target: KIX N627C / fluorescently-labeled MLL peptide (Mus musculus, UniProt P45481, N627C); settings: fragment covalently associated with KIX N627C; cited from earlier work
KIX N627C mutant = KIX N627C mutant (Mus musculus, UniProt P45481, N627C); assay: LC-MS Tethering: labelling of KIX N627C by disulphide fragment; format: binding; settings: 5 mM BME, 250 μM fragment
KIX H602C = KIX H602C (Mus musculus, UniProt P45481, H602C); assay: LC-MS analysis of labelling of KIX H602C by disulphide fragments; format: binding
KIX H602C, sequence (P45481 586-665 H602C limits assumed): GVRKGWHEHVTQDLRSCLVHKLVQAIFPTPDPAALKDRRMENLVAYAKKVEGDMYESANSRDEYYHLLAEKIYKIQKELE
How it was run: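 Tethering reactions of KIX H602C with ten hit disulphide fragments from the FP screen were run at increasing β-ME stringency to compare relative affinities. Mass spectrometry gave the percent of protein carrying each fragment through the disulphide.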

KIX N627C / fluorescently-labeled MLL peptide, sequence (P45481 586-665 N627C limits assumed): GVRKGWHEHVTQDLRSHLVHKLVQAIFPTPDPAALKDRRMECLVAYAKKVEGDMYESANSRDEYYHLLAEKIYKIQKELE
KIX N627C mutant, sequence (P45481 586-665 N627C limits assumed): as above

SMILES | inhibition of MLL binding [1] | percent of KIX N627C mutant labelled (KIX N627C mutant) | percent labelling of KIX (KIX H602C; 5 mM β-ME, KIX H602C, MS) | DR50 (concentration at which 50% of the KIX H602C mutant is bound by the fragment) (KIX H602C; LC-MS dose-response, result in words)
COc1ccc2cc([C@H](C)C(=O)NCCSSCCN)ccc2c1 [1C11] | effective inhibitors of MLL binding |  |  | 
CN(C)CCSSCCC(=O)N1CCC(O)(c2ccc(Cl)c(C(F)(F)F)c2)CC1 [1A10] | effective inhibitors of MLL binding | 82% |  | 
CC(=O)Nc1ccc(Cl)c(NC(=O)NCCSSCCN(C)C)c1 [3D4] |  |  | ~ 70% | lower with the fragment 3D4 than 6D11
